Measurements as given in the array DNA melting data of Ke et al. (doi:10.1101/2024.01.08.574731).

Assays:
[1] = folding enthalpy; higher = less favourable; fluorescence melt of hairpins on a sequencing array, two-state fit; details: sodium 0.088 M
Outline: (§1)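 Folding enthalpy and melting temperature come from bootstrapped two-state fits to Cy3 fluorescence of library hairpins carrying annealed Cy3 and quencher oligos on a sequenced MiSeq flow cell. Imaging was done in 50 mM Na-HEPES pH 8.0, 25 mM NaCl, stepping by 2.5 °C up to 60 °C, and signals were normalised to pre-quench Cy3 and to control constructs. Results of four replicates were combined by inverse variance, and fitted temperatures were raised by 9.35 °C to match UV melts.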

[2] = melting temperature; fluorescence melt of hairpins on a sequencing array, two-state fit, raised by 9.35 °C to match UV melts; details: sodium 0.088 M
Outline: as §1

Sequence	folding enthalpy [1] [kcal/mol]	Tm [2] [°C]
GCGGGGCGAAAGCCTTGC ((..(((....)))..))	-18	58.4
GCGGGGCGAAAGCGCAGC ((.(.((....)).).))	-23.5	59.5
GCGGGGCGAAAGCTTCGC (((..((....))..)))	-35.3	63
GCGGGGCTCCGC ((((....))))	-26.7	67.4
GCGGGGGCGAAAGCCCGC (((..(((....))))))	-11.4	65.1
GCGGGGGGAAACCCTCGC (((.(((....))).)))	-38	61.6
GCGGGGGGCCGC ((((....))))	-13.5	60.7
GCGGGGTGCCGC ((((....))))	-26.3	61.2
GCGGGTGCGAAAGCACGC (((..(((....))))))	-10.3	55.7
GCGGTACGAAAGTACGC (((.(((....))))))	-26.4	60.7
GCGGTACGCCGC ((((....))))	-13.5	67
GCGGTAGGAAACTACTGC ((.((((....)))).))	-34.8	52.2
GCGGTAGGCCGC ((((....))))	-17.4	63.7
GCGGTAGTCCGC ((((....))))	-21.9	58.8
GCGGTATTCCGC ((((....))))	-30.6	56.4
GCGGTCATCCGC ((((....))))	-26.7	59.3
GCGGTCCTCCGC ((((....))))	-28	58.5
GCGGTCGAAAGACAACGC ((((((....)))..)))	-27.7	56.6
GCGGTCGAAAGACACGC ((((((....))).)))	-27.4	61.8
GCGGTCGAAAGACTCCGC ((((((....)))..)))	-25.4	50.7
GCGGTCTGCCGC ((((....))))	-22.7	62.1
GCGGTGAACCGC ((((....))))	-30	61.1
GCGGTGCGAAAGCAGAGC ((..(((....)))..))	-33	63.5
GCGGTGCGAAAGCCTCGC (((..((....))..)))	-22.2	59.1
GCGGTGCGAAAGCGTCGC (((..((....))..)))	-32.6	65.1

Sequence	folding enthalpy [1] [kcal/mol]	Tm [2] [°C]
GCGGTGCGAAAGCTGCGC (((..((....))..)))	-32.1	64.2
GCGGTGTCCCGC ((((....))))	-32.1	56.5
GCGGTGTCGAAAGACCGC (((..(((....))))))	-30.4	58.9
GCGGTTAGCCGC ((((....))))	-24.3	62.4
GCGGTTCCCCGC ((((....))))	-21	60.8
GCGGTTCTCCGC ((((....))))	-31.9	58.3
GCGGTTGGAAACAACCAC (.(((((....))))).)	-14.8	44.8
GCGGTTGGAAACAACTGC ((.((((....)))).))	-46.5	55.6
GCGGTTTCCGC ((((...))))	-29.4	60.5
GCGGTTTCGAAAGAACGC (((..(((....))))))	-26.5	44.8
GCGTAAACACGC ((((....))))	-19.5	50.4
GCGTAAATACGC ((((....))))	-25.4	50
GCGTAACCGAAAGGTCGC (((..(((....))))))	-34.2	53
GCGTAACGAAAGTTCCGC (((.(((....))).)))	-33.4	52.7
GCGTAAGCACGC ((((....))))	-9.59	59.6
GCGTACACGAAAGTGCGC (((..(((....))))))	-26.4	52.8
GCGTACCGAAAGGTCCGC (((.(((....))).)))	-49.9	58.2
GCGTACGAAAGTACTCGC ((((((....)))..)))	-15.6	46.5
GCGTACGAAAGTAGACGC ((((((....)))..)))	-25.3	51.8
GCGTACGAAAGTAGGCGC ((((((....)))..)))	-30	56
GCGTACGAAAGTAGTCGC ((((((....)))..)))	-25.1	45.3
GCGTACGAAAGTATTCGC ((((((....)))..)))	-25.5	40.7
GCGTACGCACGC ((((....))))	-17.1	56.9
GCGTACGGAAACGTATGC ((.((((....)))).))	-40.1	55.9
GCGTACTACGC ((((...))))	-24.6	55.2

Sequence	folding enthalpy [1] [kcal/mol]	Tm [2] [°C]
GCGTAGAAACGC ((((....))))	-18.6	48
GCGTAGCAACGC ((((....))))	-9.68	61.4
GCGTAGCGAAAGCACCGC (((..((....))..)))	-10.6	47.8
GCGTAGCGAAAGCGGCGC (((..((....))..)))	-22.4	69.1
GCGTAGCGAAAGCTAGGC ((.((((....)))).))	-20.9	59.6
GCGTAGCGAAAGCTCTGC ((..(((....)))..))	-7.19	43.8
GCGTAGCGAAAGCTGAGC ((..(((....)))..))	-16	54.4
GCGTAGCGAAAGCTTAGC ((..(((....)))..))	-14.6	51.5
GCGTAGGCACGC ((((....))))	-14.1	60.8
GCGTAGTCGAAAGACCGC (((..(((....))))))	-28.9	52
GCGTATCGAAAGATTCGC (((.(((....))).)))	-42.7	53.9
GCGTATCGACGC ((((....))))	-18.9	52.6
GCGTATCTACGC ((((....))))	-24.4	56.9
GCGTATGCACGC ((((....))))	-13.3	54.3
GCGTATGGAAACATACGC (((((((....)))))))	-37.7	68.2
GCGTATTTACGC ((((....))))	-26.7	54.5
GCGTCAAAACGC ((((....))))	-21.2	51.6
GCGTCACCGAAAGGTCGC (((..(((....))))))	-25.2	51.2
GCGTCACTACGC ((((....))))	-25.3	52.8
GCGTCAGACGC ((((...))))	-22.7	52.3
GCGTCAGGAAACCAACGC ((((..(....)..))))	-25.1	40.3
GCGTCAGGAAACTAACGC ((((.((....)).))))	-28.1	44.7
GCGTCATAACGC ((((....))))	-23.4	53.3
GCGTCATTACGC ((((....))))	-22.9	55
GCGTCCAACGC ((((...))))	-19.9	53.6

Sequence	folding enthalpy [1] [kcal/mol]	Tm [2] [°C]
GCGTCCCAACGC ((((....))))	-23.5	55.1
GCGTCCCGAAAGGGCCGC (((.(((....))).)))	-23.7	64.8
GCGTCCGAAAGGAAACGC ((((((....)))..)))	-34.1	54.4
GCGTCCGAAAGGAAGCGC ((((((....)))..)))	-29.7	67.4
GCGTCCGAAAGGACACGC ((((((....)))..)))	-14.6	60
GCGTCCGAAAGGACCGC ((((((....))).)))	-19.6	66.7
GCGTCCGAAAGGAGACGC ((((((....)))..)))	-31.4	57.6
GCGTCCGAAAGGAGCCGC ((((((....)))..)))	-16.9	50.1
GCGTCCGGAAACGGATGC ((.((((....)))).))	-37.3	65.1
GCGTCGAACGC ((((...))))	-18.2	50.3
GCGTCGCGAAAGCCCCGC (((..((....))..)))	-19.7	43.6
GCGTCGCGAAAGCCTCGC (((..((....))..)))	-21.7	50.8
GCGTCGCGAAAGCGGTGC ((..(((....)))..))	-18.1	58.9
GCGTCGCGAAAGCGTGGC ((..(((....)))..))	-14.9	49.8
GCGTCGCGAAAGCTAGGC ((.(.((....)).).))	-20.9	36.8
GCGTCGCGAAAGCTATGC ((.(.((....)).).))	-20.1	45
GCGTCGGGAAACCGACAC (.(((((....))))).)	-11.2	48.1
GCGTCGGGAAACTGGCGC (((.(.(....).).)))	-37.1	53.2
GCGTCGTCGAAAGACCGC (((..(((....))))))	-19.3	50.3
GCGTCTAGACGC ((((....))))	-31	58.6
GCGTCTCGAAAGAGTCGC (((.(((....))).)))	-38.1	58.1
GCGTCTCTACGC ((((....))))	-24.4	52.9
